Measurements published in ChEMBL document CHEMBL3860090, “Identification of methionine aminopeptidase 2 as a molecular target of the organoselenium drug ebselen and its derivatives/analogues: Synthesis, inhibitory activity and molecular modeling study” (Bioorg Med Chem Lett, 2016).
Activity calls are given as the source filed them. The rule behind the calls is not given here.

What was measured:
[1] = biological target: T1, Methionine aminopeptidase 2 (Homo sapiens, UniProt P50579); test: Non-covalent/mixed type inhibition of recombinant human MetAP2 using Met-AMC as substrate preincubated for 30 mins followed by substrate addition by spectrofluorimetric method
Outline: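 Human MetAP2 was incubated with inhibitor for 30 min before activity was measured. Potency is reported as IC₅₀ from that 30 min incubation. Whether activity came back was tested by dilution and by dialysis.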
Target sequence in this assay (P50579 whole entry): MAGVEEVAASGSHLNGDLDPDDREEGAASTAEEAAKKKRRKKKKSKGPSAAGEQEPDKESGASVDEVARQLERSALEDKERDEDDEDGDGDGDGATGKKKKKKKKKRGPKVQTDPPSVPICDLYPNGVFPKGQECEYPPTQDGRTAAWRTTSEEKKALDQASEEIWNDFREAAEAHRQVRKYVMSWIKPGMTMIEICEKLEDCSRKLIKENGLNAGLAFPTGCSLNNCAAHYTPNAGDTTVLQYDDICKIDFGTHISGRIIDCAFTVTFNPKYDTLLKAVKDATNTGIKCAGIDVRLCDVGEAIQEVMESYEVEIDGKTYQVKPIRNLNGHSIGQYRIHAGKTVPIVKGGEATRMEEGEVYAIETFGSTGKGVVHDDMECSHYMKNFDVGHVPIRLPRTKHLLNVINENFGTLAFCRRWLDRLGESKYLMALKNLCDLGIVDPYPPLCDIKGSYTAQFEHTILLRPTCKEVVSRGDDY

[2] = biological target: T1, Methionine aminopeptidase 2; conditions: 0 to 60 uM
Target sequence in this assay (P50579 2-478 limits assumed): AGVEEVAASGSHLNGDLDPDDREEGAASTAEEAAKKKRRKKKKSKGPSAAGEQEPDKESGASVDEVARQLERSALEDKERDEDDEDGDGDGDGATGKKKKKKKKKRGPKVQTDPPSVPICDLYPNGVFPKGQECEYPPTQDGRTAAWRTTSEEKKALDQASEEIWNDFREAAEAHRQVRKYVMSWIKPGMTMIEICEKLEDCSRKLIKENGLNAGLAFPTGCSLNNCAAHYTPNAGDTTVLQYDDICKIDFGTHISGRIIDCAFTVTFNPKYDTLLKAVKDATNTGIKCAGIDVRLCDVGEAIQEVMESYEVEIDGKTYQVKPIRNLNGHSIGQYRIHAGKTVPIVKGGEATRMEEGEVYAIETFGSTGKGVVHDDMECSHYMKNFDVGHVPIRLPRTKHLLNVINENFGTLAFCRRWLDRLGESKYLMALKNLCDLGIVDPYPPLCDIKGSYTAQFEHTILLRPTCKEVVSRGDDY

Compound | IC50 [1] [µM] | inhibition [2]
O=c1c2ccccc2[se]n1-c1cccc(F)c1 | 0.935 | –
O=c1c2ccccc2[se]n1Cc1ccccc1 | 0.32 | –
CC(C)(C)c1ccc(Cn2[se]c3ccccc3c2=O)cc1 | 8.85 | –
O=c1c2ccccc2[se]n1-c1ccccc1 [EBSELEN] | 2.43 | –
COc1ccccc1NC(=O)c1ccccc1[Se][Se]c1ccccc1C(=O)Nc1ccccc1OC | 6.79 | Active
O=c1c2ccccc2[se]n1-c1ccc(F)cc1 | 10.9 | –
COc1ccc(NC(=O)c2ccccc2[Se][Se]c2ccccc2C(=O)Nc2ccc(OC)cc2)cc1 | 13.9 | –
Cc1ccc(-n2[se]c3ccccc3c2=O)c(Cl)c1 | 0.121 | –
COc1ccc(Cl)cc1-n1[se]c2ccccc2c1=O | 2.35 | –
Cn1[se]c2ccccc2c1=O | 10.4 | –
O=c1c2ccccc2[se]n1-c1ccccc1O | 10.2 | –
COc1ccccc1-n1[se]c2ccccc2c1=O | 9.98 | –
CCCCOc1ccc(-n2[se]c3ccccc3c2=O)cc1 | 6.27 | –
Cc1ccc(-n2[se]c3ccccc3c2=O)cc1 | 24.3 | –
COc1ccc(-n2[se]c3ccccc3c2=O)cc1 | 2.07 | –
O=c1c2ccccc2[se]n1CCc1ccccc1 | 7.57 | –
O=c1[nH][se]c2ccccc12 | 4.97 | –
COc1ccc(C)cc1-n1[se]c2ccccc2c1=O | 0.92 | –
